pIC50: −log10 of the molar value. Values after ≈ are worked out from the molar mass of the structure shown.
What was measured:
Trichophyton rubrum = experiment: Antifungal activity against Trichophyton rubrum IFO 9185; format: functional
Micrococcus luteus = experiment: Antibacterial activity against Micrococcus luteus IFC 12708; format: functional
Bacillus subtilis = experiment: Antibacterial activity against Bacillus subtilis ATCC 6633; format: functional
Proteus vulgaris = experiment: Antibacterial activity against Proteus vulgaris ATCC 3851; format: functional
[1] = test system: Salmonella enterica subsp. enterica; experiment: Antibacterial activity against Salmonella Typhimurium ATCC 14028; format: functional, Salmonella enterica subsp. enterica serovar Typhimurium
Staphylococcus aureus [2] = experiment: Antibacterial activity against methicillin-resistant Staphylococcus aureus ATCC 43300; format: functional
Staphylococcus aureus [3] = experiment: Antibacterial activity against methicillin-resistant Staphylococcus aureus ATCC 700787; format: functional
Staphylococcus aureus [4] = experiment: Antibacterial activity against methicillin-resistant Staphylococcus aureus ATCC 700788; format: functional
Aspergillus fumigatus = experiment: Antifungal activity against Aspergillus fumigatus HIC 6094; format: functional
HCT-116 = experiment: Cytotoxicity against human HCT116 cells; format: functional, cell-based
Procedure, shortened: (§1)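 Cell proliferation inhibition measured by MTT assay; the value is reported as IC50 in µM.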

A549 = experiment: Cytotoxicity against human A549 cells; format: functional, cell-based; procedure, shortened: as §1
AGS = experiment: Cytotoxicity against human AGS cells; format: functional, cell-based; procedure, shortened: as §1
DU-145 = experiment: Cytotoxicity against human DU145 cells; format: functional, cell-based; procedure, shortened: as §1
MCF7 = experiment: Cytotoxicity against human MCF7 cells; format: functional, cell-based; procedure, shortened: as §1
HepG2 = experiment: Cytotoxicity against human HepG2 cells; format: functional, cell-based; procedure, shortened: as §1

C[C@@H]1[C@H](O)[C@@H](C)/C=C/C=C/C=C/C=C/C=C/C=C/C=C/[C@H](O[C@@H]2O[C@H](C)[C@@H](O)[C@H](N)[C@@H]2O)C[C@@H]2O[C@](O)(C[C@@H](O)C[C@@H](O)[C@H](O)CC[C@@H](O)C[C@@H](O)CC(=O)O[C@H]1C)C[C@H](O)[C@H]2C(=O)O [AMPHOTERICIN B]
MIC (Trichophyton rubrum): 1.56 µg/mL (≈ 1.69 µM)

CC1(C)S[C@@H]2[C@H](NC(=O)[C@H](N)c3ccccc3)C(=O)N2[C@H]1C(=O)O [AMPICILLIN]
MIC (Micrococcus luteus): 0.78 µg/mL (≈ 2.23 µM)
MIC (Bacillus subtilis): 3.13 µg/mL (≈ 8.96 µM)
MIC (Proteus vulgaris): 1.56 µg/mL (≈ 4.46 µM)
MIC [1]: 12.5 µg/mL (≈ 35.8 µM)
MIC (Staphylococcus aureus [2]): 12.5 µg/mL (≈ 35.8 µM)
MIC (Staphylococcus aureus [3]): 12.5 µg/mL (≈ 35.8 µM)
MIC (Staphylococcus aureus [4]): 25 µg/mL (≈ 71.5 µM)

CN1C(=O)[C@@]23Cc4ccc([N+](=O)[O-])cc4N2C(=O)[C@@]1(CO)SS3 [GLIONITRIN A]
MIC (Aspergillus fumigatus): 12.5 µg/mL (≈ 35.4 µM)
MIC (Trichophyton rubrum): 12.5 µg/mL (≈ 35.4 µM)
MIC (Micrococcus luteus): 0.78 µg/mL (≈ 2.21 µM)
MIC (Bacillus subtilis): 6.25 µg/mL (≈ 17.7 µM)
MIC (Proteus vulgaris): 3.13 µg/mL (≈ 8.86 µM)
MIC [1]: 3.13 µg/mL (≈ 8.86 µM)
MIC (Staphylococcus aureus [2]): 0.78 µg/mL (≈ 2.21 µM)
MIC (Staphylococcus aureus [3]): 0.78 µg/mL (≈ 2.21 µM)
MIC (Staphylococcus aureus [4]): 0.78 µg/mL (≈ 2.21 µM)
pIC50 (HCT-116): 6.09
pIC50 (A549): 6.26
pIC50 (AGS): 6.35
pIC50 (DU-145): 6.62
pIC50 (MCF7): 5.70
pIC50 (HepG2): 5.64

Source: ChEMBL document CHEMBL1151987, “Glionitrin A, an antibiotic-antitumor metabolite derived from competitive interaction between abandoned mine microbes” (J Nat Prod, 2009)
